According to ChEMBL document CHEMBL4308891, “Small molecules inhibit ex vivo tumor growth in bone” (Bioorg Med Chem, 2018):
The source made the active and inactive calls. The rule behind the calls is not given here.

Experiments:
MDA-MB-231 [1] = assay: Antiinvasive activity in human MDA-MB-231 cells assessed as inhibition of cell invasion at 5 uM by boyden chamber method relative to control; assay type: functional
MDA-MB-231 [2] = assay: (§1) Ex vivo antitumor activity against human MDA-MB-231 cells co-cultured with neonatal Swiss mouse bone in BGJb medium assessed as inhibition of tumor growth at 5 uM administered simultaneously with cancer cells measured on day 5 post treatment by Gaussia luciferase reporter gene assay relative to control; assay type: functional
How it was run: (§2)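 Calvariae from […] Swiss mouse pups were punched into 4 or 5 mm disks. Each was seeded with 1 x 10^4 tumor cells (lentiviral secreted Gaussia luciferase/GFP-blasticidin, FACS-sorted GFP+) in BGJb plus 10% fetal calf serum at 37°C, 5% CO2. After 24 h bones moved to fresh wells; medium changed every 2 days. Conditioned-medium luciferase read as RLU. Biological triplicate, mean ± SD, Welch's t-test.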

MDA-MB-231 [3] = assay: (§3) Ex vivo antitumor activity against human MDA-MB-231 cells co-cultured with neonatal Swiss mouse bone in BGJb medium assessed as inhibition of tumor growth at 5 uM administered on day 2 post cancer cells addition measured on day 7 post treatment by Gaussia luciferase reporter gene assay relative to control; assay type: functional; how it was run: as §2
MDA-MB-231 [4] = assay: as §3, with “5” for “7”; assay type: functional; how it was run: as §2
MDA-MB-231 [5] = assay: as §1, with “day 7” for “day 5”; assay type: functional; how it was run: as §2
MDA-MB-231 [6] = assay: Down regulation of IL-8 expression in human MDA-MB-231 cells co-cultured with neonatal Swiss mouse calvariae bone measured on day 7 post treatment by SYBR green-dye based RT-qPCR analysis; assay type: functional, cell-based
How it was run: (§4)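 Calvarial disk cultures ([…] Swiss pups) in BGJb plus 10% fetal calf serum were PBS-washed at day 7 and bead-homogenized in Qiazol. Aqueous-phase RNA was isolated, reverse-transcribed and run in triplicate real-time PCR with species-specific primers. Expression was normalized to ribosomal protein L32 mRNA. n = 3 or 4 cultures, ANOVA.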

MDA-MB-231 [7] = assay: Down regulation of FGF5 expression in human MDA-MB-231 cells co-cultured with neonatal Swiss mouse calvariae bone measured on day 7 post treatment by SYBR green-dye based RT-qPCR analysis; assay type: functional, cell-based; how it was run: as §4
Bone [8] = assay: Effect on osteocalcin expression in neonatal Swiss mouse calvariae bone co-cultured with human MDA-MB-231 cells measured on day 7 post treatment by SYBR green-dye based RT-qPCR analysis; assay type: functional, tissue-based; conditions: Bone element; how it was run: as §4
Bone [9] = assay: Effect on RANKL expression in neonatal Swiss mouse calvariae bone measured on day 7 post treatment by SYBR green-dye based RT-qPCR analysis; assay type: functional, tissue-based; conditions: Bone element; how it was run: as §4
MDA-MB-231 [10] = assay: Upregulation of Fas expression in human MDA-MB-231 cells co-cultured with neonatal Swiss mouse calvariae bone measured on day 7 post treatment by SYBR green-dye based RT-qPCR analysis; assay type: functional, cell-based; how it was run: as §4
MDA-MB-231 [11] = assay: Effect on ICAM expression in human MDA-MB-231 cells co-cultured with neonatal Swiss mouse calvariae bone measured on day 7 post treatment by SYBR green-dye based RT-qPCR analysis; assay type: functional, cell-based; how it was run: as §4
MDA-MB-231 [12] = assay: Down regulation of ENPP1 expression in human MDA-MB-231 cells co-cultured with neonatal Swiss mouse calvariae bone measured on day 7 post treatment by SYBR green-dye based RT-qPCR analysis relative to control; assay type: functional; how it was run: as §4
MDA-MB-231 [13] = assay: Cytotoxicity against human MDA-MB-231 cells at 0.625 to 5 uM after 24 hrs; assay type: cell-based; conditions: mda-mb-231, 24 h
MDA-MB-231 [14] = assay: Down regulation of CDH11 expression in human MDA-MB-231 cells co-cultured with neonatal Swiss mouse calvariae bone measured on day 7 post treatment by SYBR green-dye based RT-qPCR analysis
MIA PaCa-2 [15] = assay: Cytotoxicity against human MIAPaCa2 cells after 24 hrs; assay type: cell-based; conditions: mia paca-2, 24 h
MDA-MB-231 [16] = assay: Cytotoxicity against human MDA-MB-231 cells at 12.5 uM after 3 days by MTS assay; assay type: cell-based; conditions: mda-mb-231, 72 h
Bone [17] = assay: Effect on Col1A1 expression in neonatal Swiss mouse calvariae bone co-cultured with human MDA-MB-231 cells measured on day 7 post treatment by SYBR green-dye based RT-qPCR analysis; assay type: functional, tissue-based; conditions: Bone element; how it was run: as §4
MDA-MB-231 [18] = assay: Effect on CCL2 expression in human MDA-MB-231 cells co-cultured with neonatal Swiss mouse calvariae bone measured on day 7 post treatment by SYBR green-dye based RT-qPCR analysis; assay type: functional, cell-based; how it was run: as §4
Bone [19] = assay: Down regulation of RANKL expression in neonatal Swiss mouse calvariae bone co-cultured with human MDA-MB-231 cells measured on day 7 post treatment by SYBR green-dye based RT-qPCR analysis; assay type: functional, tissue-based; conditions: Bone element; how it was run: as §4
NCI-H460 [20] = assay: Antiinvasive activity in human NCI-H460 cells at 5 uM by boyden chamber method; assay type: functional, cell-based
Bone [21] = assay: Effect on TRAP expression in neonatal Swiss mouse calvariae bone measured on day 7 post treatment by SYBR green-dye based RT-qPCR analysis; assay type: functional, tissue-based; conditions: Bone element; how it was run: as §4
MDA-MB-231 [22] = assay: Antimigratory activity in human MDA-MB-231 cells at 10 uM after 9 hrs by wound healing assay; assay type: functional, cell-based
How it was run: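 Confluent monolayers in 12-well plates were scratched with a micropipette tip, washed, then cultured in complete medium with compound. Gap width between wound edges was measured by microscopy in three random regions right after wounding and at 6 and 9 h.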

[23] = Inhibition of angiogenesis in human HRMEC assessed as inhibition of endothelial cell tube formation up to 10 uM after 8 hrs by microscopic analysis
How it was run: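 Primary human retinal microvascular endothelial cells were grown on Matrigel in complete medium for 8 h, then tubule formation was measured. Significance was assessed by ANOVA.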

NCI-H460 [24] = assay: Cytotoxicity against human NCI-H460 cells after 24 hrs; assay type: cell-based; conditions: nci-h460, 24 h
MIA PaCa-2 [25] = assay: Antiinvasive activity in human MIAPaCa2 cells at 5 uM by boyden chamber method; assay type: functional, cell-based
MDA-MB-231 [26] = assay: Effect on CTGF expression in human MDA-MB-231 cells co-cultured with neonatal Swiss mouse calvariae bone measured on day 7 post treatment by SYBR green-dye based RT-qPCR analysis; assay type: functional, cell-based; how it was run: as §4
MDA-MB-231 [27] = assay: Upregulation of BCL2L1 expression in human MDA-MB-231 cells co-cultured with neonatal Swiss mouse calvariae bone measured on day 7 post treatment by SYBR green-dye based RT-qPCR analysis; assay type: functional, cell-based; how it was run: as §4
Bone [28] = assay: Down regulation of TRAP expression in neonatal Swiss mouse calvariae bone co-cultured with human MDA-MB-231 cells measured on day 7 post treatment by SYBR green-dye based RT-qPCR analysis; assay type: functional, tissue-based; conditions: Bone element; how it was run: as §4
U-87 MG [29] = assay: Cytotoxicity against human U87 cells after 24 hrs; assay type: cell-based; conditions: u-87mg atcc
U-87 MG [30] = assay: Antiinvasive activity in human U87 cells at 5 uM by boyden chamber method; assay type: functional, cell-based; conditions: U-87MG ATCC
MDA-MB-231 [31] = assay: Antiinvasive activity in human MDA-MB-231 cells by boyden chamber method; assay type: functional, cell-based
MDA-MB-231 [32] = assay: Down regulation of CCN3 expression in human MDA-MB-231 cells co-cultured with neonatal Swiss mouse calvariae bone measured on day 7 post treatment by SYBR green-dye based RT-qPCR analysis relative to control; assay type: functional; how it was run: as §4

SMILES: O=C1C2NN=C(c3ccc(Cl)cc3)C2C(c2cccc(F)c2)N1c1cccc(Br)c1 (stereo unspecified)
- inhibition at 5 µM (MDA-MB-231 [1]): > 70%
- TGI (MDA-MB-231 [2]): Active
- TGI (MDA-MB-231 [3]): Active
- TGI (MDA-MB-231 [4]): Active
- TGI (MDA-MB-231 [5]): Active

SMILES: O=C1C2NN=C(c3ccc(Cl)cc3)C2C(c2ccc(C(F)(F)F)cc2)N1CCc1c[nH]c2ccccc12 (stereo unspecified)
- inhibition at 5 µM (MDA-MB-231 [1]): 90%
- TGI (MDA-MB-231 [2]): Active
- TGI (MDA-MB-231 [3]): Active
- TGI (MDA-MB-231 [4]): Active
- TGI (MDA-MB-231 [5]): Active

SMILES: O=C1C2NN=C(c3ccc(Cl)cc3)C2C(c2cccc(F)c2)N1CCc1c[nH]c2ccccc12 (stereo unspecified)
- Activity (MDA-MB-231 [6]): Active
- Activity (MDA-MB-231 [7]): inactive
- Activity (Bone [8]): inactive
- Activity (Bone [9]): Active
- Activity (MDA-MB-231 [10]): Active
- Activity (MDA-MB-231 [11]): inactive
- Activity (MDA-MB-231 [12]): 90%
- Activity (MDA-MB-231 [13]): Non-Toxic
- Activity (MDA-MB-231 [14]): Active
- Activity (MIA PaCa-2 [15]): Non-Toxic
- Activity (MDA-MB-231 [16]): Non-Toxic
- inhibition at 5 µM (MDA-MB-231 [1]): > 70%
- Activity (Bone [17]): inactive
- TGI (MDA-MB-231 [2]): 70%
- Activity (MDA-MB-231 [18]): inactive
- Activity (Bone [19]): Active
- Activity (NCI-H460 [20]): inactive
- Activity (Bone [21]): inactive
- Activity (MDA-MB-231 [22]): inactive
- Activity [23]: Not Active
- TGI (MDA-MB-231 [3]): 36%
- Activity (NCI-H460 [24]): Non-Toxic
- Activity (MIA PaCa-2 [25]): Active
- Activity (MDA-MB-231 [26]): inactive
- TGI (MDA-MB-231 [4]): 53%
- TGI (MDA-MB-231 [5]): 60%
- Activity (MDA-MB-231 [27]): Active
- Activity (Bone [28]): Active
- Activity (U-87 MG [29]): Non-Toxic
- Activity (U-87 MG [30]): inactive
- Activity (MDA-MB-231 [31]): Dose-dependent effect
- IC50 (MDA-MB-231 [31]): 2600 nM
- Activity (MDA-MB-231 [32]): 90%

SMILES: Cc1ccc(N2C(=O)C3NN=C(c4ccc(Cl)cc4)C3C2c2cccc(C(F)(F)F)c2)cc1Br (stereo unspecified)
- inhibition at 5 µM (MDA-MB-231 [1]): > 70%
- TGI (MDA-MB-231 [2]): Active
- TGI (MDA-MB-231 [3]): Active
- TGI (MDA-MB-231 [4]): Active
- TGI (MDA-MB-231 [5]): Active

SMILES: COc1ccc(N2C(=O)C3NN=C(c4ccc(Cl)cc4)C3C2c2cccc(F)c2)cn1 (stereo unspecified)
- TGI (MDA-MB-231 [2]): Active
- TGI (MDA-MB-231 [3]): Active
- TGI (MDA-MB-231 [4]): Active
- TGI (MDA-MB-231 [5]): Active

SMILES: Cc1ccc(N2C(=O)C3C(C(c4ccc(Cl)cc4)=NN3C(C)C)C2c2cccc(F)c2)cc1Br (stereo unspecified)
- TGI (MDA-MB-231 [2]): Active
- TGI (MDA-MB-231 [3]): Active
- TGI (MDA-MB-231 [4]): Active
- TGI (MDA-MB-231 [5]): Active

SMILES: CCCN1N=C(c2ccc(Cl)cc2)C2C1C(=O)N(c1ccc(C)c(Br)c1)C2c1cccc(F)c1 (stereo unspecified)
- inhibition at 5 µM (MDA-MB-231 [1]): > 70%
- TGI (MDA-MB-231 [2]): Active
- TGI (MDA-MB-231 [3]): Active
- TGI (MDA-MB-231 [4]): Active
- TGI (MDA-MB-231 [5]): Active
